In ChEMBL document CHEMBL4513216, “Probing the Open Global Health Chemical Diversity Library for Multistage-Active Starting Points for Next-Generation Antimalarials” (ACS Infect Dis, 2020):

Assay: Toxicity liver stage against HepG2, at 10uM
Type: cell-based
Parameters: test concentration 10 uM, cell line HepG2-A16-CD81EGFP
Settings: human, HepG2-A16-CD81EGFP cells; read-out: INHIBITION
In short: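 Uninfected HepG2-A16-CD81EGFP cells, 3 × 10^3 per well, 1536-well, plated on prespotted compound at 10 μM final, parasite-free screening media added to match infected plates; puromycin 10 μM positive, DMSO 0.5% negative; run in parallel with 48 h PbLuc assay at 37 °C, 5% CO2; viability by CellTiter-Glo luminescence, normalized to controls.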

SMILES | cytotoxicity at 10 µM [%]
N#Cc1cc(S(N)(=O)=O)ccc1N1CCN(c2ccccc2)CC1 | -3.54
Cc1nn(C)c(Cl)c1C1CCCN1C(=O)c1ccc[nH]1 (stereo not given) | -8.57
Cn1cc(C2CCCN2C(=O)Cc2coc(-c3ccccc3)n2)cn1 (stereo not given) | 4.14
N#CC1(C(=O)NCCCNc2ccc(C(F)(F)F)cn2)CCCC1 | -6.36
COc1ccc2c(c1)OCC(Cc1ccc(N(C)C)nc1)C2 (stereo not given) | 2.77
CC(C)C(C(=O)NCC1CC1)n1cnc2cc(F)c(F)cc21 (stereo not given) | 3.26
CCOC(=O)c1n[nH]cc1-c1cncn1CCn1nc(C)c(C)c1C | -35.3
COc1cccc(COC(C)C(=O)N(C)Cc2nnc3n2CCC3)c1 (stereo not given) | 6.32
CN(CCN1CCOC1=O)CC(=O)Nc1cc(F)cc(F)c1 | -49.5
O=C(NCCc1ccccc1)N1CC[C@@H]2CNS(=O)(=O)[C@@H]2CC1 | -5.12
Clc1cnccc1N1CCC(OC2CCOCC2)CC1 | -0.439
CCN(CC)S(=O)(=O)N1CCCC(c2nccn2Cc2ccncc2)C1 (stereo not given) | 9.2
O=C([C@@H]1CC[C@@H]2[C@@H](CCN2c2ccncn2)O1)N1CCCCO1 | 3.13
CC(=O)N1CCN(C(=O)C(C)OCC(F)(F)F)CC1 (stereo not given) | -10.8
COc1ccc(C2Nc3ccccc3C3=NCCCN32)cc1OC (stereo not given) | 6.05
COCCCN(C)Cc1nc2c(cnn2C)c(=O)[nH]1 | -4.2
COc1ccc(C(C)N(C)Cc2nc3c(cnn3C)c(=O)[nH]2)cc1 (stereo not given) | -7.42
CN1N=C(C(=O)N2CCCC(CCc3ccccc3)C2)CCC1=O (stereo not given) | -10.5
Cc1cccc(C(=O)NC2CCN(c3cnn(C)c3)C2=O)n1 (stereo not given) | 3.48
CC(Sc1nc(N)cc(N)n1)c1nc(C(C)(C)C)no1 (stereo not given) | -5.27
CCn1c(=O)n(CC)c2cc(S(N)(=O)=O)ccc21 | -7.72
CC1CCCN1C1CCN(C(=O)c2cccc(-c3ccoc3)c2)CC1 (stereo not given) | -9.63

SMILES | cytotoxicity at 10 µM [%]
CNS(=O)(=O)Cc1ccccc1CNc1ccc(C#N)cn1 | -6.45
CS(=O)(=O)N1CCC(Cc2cnc(Br)cn2)CC1 | 13.4
Cc1cccc(CN2CCC3(CC2)CN(c2cccnc2)C(=O)CO3)n1 | -96.1
O=C1O[C@@H]2CN(Cc3cccc(F)c3)C[C@@H]2N1CCCN1CCOCC1 | -9.9
O=C(Cc1cccs1)N1CCCCC1c1ccn2ccnc2n1 (stereo not given) | -6.58
COc1ccc(C2CCCN2S(=O)(=O)N(C)CC(C)C)cc1 (stereo not given) | -6.72
COC(=O)c1cc(C(=O)N2CCCC(C)C2)n(-c2ccccc2)n1 (stereo not given) | -11.9
CC(C)N(C)Cc1cn2c(n1)CN(C(=O)c1ccc[nH]1)CC2 | -73.2
CN(CC(=O)NCCc1cc2ccccc2o1)S(C)(=O)=O | 6.56
Cc1noc(C)c1CN1CC[C@H]2OCC[C@@H](C(=O)NCC3CC3)[C@H]2C1 | 1.27
CCCc1cnc(C)nc1N1CCC(Cn2cc(C(C)O)nn2)CC1 (stereo not given) | 1.92
Cc1cccc(CN2C[C@@H]3CN(C(=O)c4conc4C)C[C@@H]3C2=O)c1 | 2.66
Cc1noc(C)c1CN1C[C@@H]2C[C@H](C(=O)NCC3CC3)N(C)[C@@H]2C1 | -1.24
Cn1ccnc1CN1CCN(CCOc2cccc(C#N)c2)CC1 | -18
Cc1ncnc2c1CCN(C(=O)c1cnccn1)CC2 | -5.19
CC1(Cc2ccc(Cl)cc2)Cc2cc(CCC(=O)O)ccc2O1 (stereo not given) | 2.79
Cc1ccc(C(=O)Nc2ccccc2F)n1C | 0.339
CN(Cc1ccco1)[C@@H]1CN(Cc2ccco2)[C@@H]2CCCO[C@H]12 | 1.41
Cc1ccc(NC(=O)N(C)Cc2cnn(C)c2)c(C)c1 | -10.7
CCC(=O)N1CCC2(CC1)CC(Oc1ccccc1)CO2 (stereo not given) | 7.69
O=C(O)c1cc2c(nc1-c1ccncc1)CCN(C1CCOC1)CC2 (stereo not given) | 9.34
CCOCc1ccccc1NC(=O)NC1CCN(C2CCCC2)C1 (stereo not given) | 9.42

SMILES | cytotoxicity at 10 µM [%]
CC(C)n1ccnc1CN1CCCN(C(=O)c2cc(Cl)c[nH]2)CC1 | -3.79
COCC(=O)N1CCCCC1c1nc(C)c2c(n1)N(CC1CC1)C(=O)C2 (stereo not given) | 10.5
c1cc(CCNc2ncnc3c2CCN(Cc2ccoc2)CC3)ccn1 | 9.08
CNC(=O)[C@H]1C[C@H]2CN(C(=O)Nc3ccccc3)C[C@@H]1O2 | 1.91
CCCOCC(=O)N1CCCC(c2nnc(CN3CCCCC3)n2C)C1 (stereo not given) | -2.34
COC(=O)Cn1ccc(=O)c2ccc(OC)cc21 | -20.7
CC(C)(NC(=O)Cc1ccccc1F)C(=O)O | 3.13
CCc1ncc(CNC2CC(=O)N(CCc3cccc(Cl)c3)C2)cn1 (stereo not given) | -3.62
Cc1c(CN(C)C(=O)c2ccnn2C)cnn1C | -5.33
Cc1nc(CN2CCN(CC3CCOC3)Cc3cccnc32)cs1 (stereo not given) | 11
COCCNc1ncc(-c2cccc(F)c2)c(-c2nccn2C)n1 | 13.4
c1ccc(COC[C@@H]2CCC[C@]23CN(Cc2nccs2)CCO3)nc1 | -65.4
O=C(c1ccc[nH]1)N1CCOC2(COCCN(c3cncnc3)C2)C1 (stereo not given) | 7.7
O=C1CCC(=O)N1CCn1nnc(-c2ccc(Br)cc2)n1 | 4.26
Cc1nnc([C@@]23CCO[C@@H]2CCN(S(=O)(=O)c2cccnc2)C3)o1 | -103
COc1ccc(C(CO)NC(=O)Nc2cccc(F)c2)cc1 (stereo not given) | -4.82
CCn1cc(CN2C[C@@H]3CCCN3C[C@@H]2CCSC)c(C)n1 | 3.29
CC(=O)N1CCOC(c2cc(N3CC(O)C3)nc(C)n2)C1 (stereo not given) | 3.16
CC(NC(=O)NCc1ccccc1F)(C(=O)O)c1ccco1 (stereo not given) | -5.64
CCC(C)N(Cc1ccncc1)C(=O)CCC(=O)OC (stereo not given) | -14.5
Cc1nc2ccccc2n1CCNCc1cccc(O)c1 | -3.89
Cc1nn(C)c(C)c1S(=O)(=O)NCC1(C(N)=O)CCOCC1 | 14.9

SMILES | cytotoxicity at 10 µM [%]
Cc1cc(-c2cc(N)c(=O)n(CC(=O)NC3CCCC3)n2)c(C)o1 | 4.39
Cc1cc(C)nc(N2CCC(c3ccnc(N(C)C)n3)CC2)n1 | 21.1
CCOc1cc(CNC(=O)c2cc(-c3ccccn3)no2)ccn1 | 1.63
COc1ccc(-c2cnc(CN3CCCC3Cn3cncn3)o2)cc1 (stereo not given) | 3.41
COCC1N(C(=O)N2CCOCC2)C2CCC1(O)CC2 (stereo not given) | -0.791
Cc1cccc(NS(=O)(=O)c2cc(C(=O)O)oc2C)c1 | -9.15
Cc1cn2nc(N3CCCC3CC(C)(C)C)sc2n1 (stereo not given) | 3.46
Cc1cc(N(C)C)nc(C2(C)CCCN2C(=O)c2ccccc2)n1 (stereo not given) | -27.4
COc1cccc(CNC(=O)c2nc3c(o2)CN(C(=O)N(C)C)C3)c1 | -1.68
Cc1ccc(NS(=O)(=O)c2cc(C(=O)O)oc2C)c(Br)c1 | 1.83
O=C(NCc1nc(NC2CCCC2)c2cc(Cl)ccc2n1)c1cncs1 | 4.15
COc1cccc2sc(N3CCN(C(=O)c4cc(C)on4)CC3)nc12 | 6.21
COc1cccc(S(=O)(=O)CCNC2CCc3ncnn3C2)c1 (stereo not given) | 2.53
COc1ccc(C)cc1CN(C)CC(=O)NC1(C)CCS(=O)(=O)C1 (stereo not given) | 1.28
Cn1ccc(C(=O)N2CCCC2c2cc[nH]n2)n1 (stereo not given) | -1.26
COC(C)(C)C(=O)NCC1CCN(Cc2cc3ccccc3[nH]2)C1 (stereo not given) | 5.85
O=C(NS(=O)(=O)c1cccnc1)C1CC(c2ccccc2)=NO1 (stereo not given) | -8.87
NC(=O)c1ccc(NC(=O)Cn2cc(-c3ccccc3)ncc2=O)cc1 | 4.6
CCN(Cc1cccc(F)c1)Cn1nc(C)c2c(C)onc2c1=O | -3.54
Cc1cnccc1N1CCN(C[C@]2(O)CCCN3CCCC[C@@H]32)CC1 | 10.4
CC(Cn1cc(Br)cn1)C(=O)Nc1ccncc1 (stereo not given) | -2.82
O=C(CC1Cn2ncnc2NC1=O)Nc1cccc(C(F)(F)F)c1 (stereo not given) | 6.17

SMILES | cytotoxicity at 10 µM [%]
c1nc2c(c(N3CCCC(Cn4cncn4)C3)n1)CCC2 (stereo not given) | 52.4
Cc1ccccc1C(=O)N1CC(C(=O)NCC2CC2)C2(CCOCC2)C1 (stereo not given) | 3.54
CSc1nnc(CC2CCN(C(=O)CCc3cccnc3)CC2)n1C | -43.5
CS(=O)(=O)NCc1cc(-c2cc(F)cc(F)c2)nc(N2CCOCC2)n1 | -9.24
N#Cc1cccc(OCCN2CCNC(=O)C2c2cccs2)c1 (stereo not given) | 6.76
O=C1COC2(CCN(C(=O)c3ccco3)CC2)CN1Cc1ccccn1 | 6.45
Cc1nnc(C(C)N2CCN(Cc3ccc(C#N)cc3)CC2)o1 (stereo not given) | -12.2
O=C(Cc1ccc(F)c(F)c1)NC1COc2ccccc2C1=O (stereo not given) | 4.61
CN(C)C(=O)C1CCCN1CCCNC(=O)c1ccccc1F (stereo not given) | -20.2
CCCn1ccnc1CN1CCCC(CC)(CO)C1 (stereo not given) | 3.44
CC(c1ccccn1)N(C)C(=O)NCCn1c(=O)oc2ccccc21 (stereo not given) | -6.37
Cc1cccc(C)c1OC1CCN(Cc2ccn(C)c(=O)c2)CC1 | -2.95
CC(C)n1nnnc1-c1ccc(NC(=O)N(C)CCN(C)C)cc1F | -2.71
COC(C)(C)CC(C)NCc1nncn1C1CCCCC1 (stereo not given) | -2.87
Cn1cnc(S(=O)(=O)N2CCO[C@H]3[C@@H](OCC4CC4)CC[C@@H]32)c1 | 7.74
CCCNS(=O)(=O)c1ccc2[nH]c(=O)cc(C)c2c1 | -3.37
CC(NC(=O)COc1ccccc1Cl)c1nnc2n1CCC2 (stereo not given) | -6
CCOCCn1nc(C)cc1C(=O)N1CC[C@](O)(CC)[C@H](O)C1 | -3
Cc1ccc(O)c(CNC2CCc3nc(C)nn3C2)n1 (stereo not given) | -1.08
CCc1noc(CN(C)C(=O)COc2cccc(Cl)c2C)n1 | 3.86
O=C(c1ccccn1)N1CCc2c(nc(N3CCCC3)[nH]c2=O)C1 | -5.71
CC(C)c1ncc(CN2CCCC(CO)C2)cn1 (stereo not given) | -1.49
